Columns and labels:
[1] = system: Rattus norvegicus; assay: Drug level in Sprague-Dawley rat systemic circulation at […], iv or 10 mg/kg, po; format: ADME, organism-based; conditions: in vivo, BLD = below limit of detection
[2] = Cmax in C57Bl/6 mouse liver at 10 mg/kg, po measured after 0.5 hrs by LC-MS analysis; format: ADME, organism-based; set-up: dose 10 mg/kg, route oral
Outline: (§1)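 Female fasted C57Bl/6 mice, nine per dose, got a single oral dose of 0.3, 1, 3 or 10 mg/kg. Blood was drawn at 0.5 h. Three mice per group were sacrificed at 1, 2 or 4 h for plasma and liver compound levels by LC-MS, and mean maximum levels are reported.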

[3] = Cmax in guinea pig up to […], iv; format: ADME, organism-based, Cavia porcellus; set-up: dose 4.9 mg/kg, route intravenous; conditions: in vivo
[4] = Intrinsic clearance in dog hepatocytes assessed per million cells at 1 uM up to 120 mins; format: ADME, cell-based, Canis lupus familiaris, Hepatocyte; conditions: read-out: CLH
[5] = Intrinsic clearance in cynomolgus monkey hepatocytes assessed per million cells at 1 uM up to 120 mins; format: ADME, cell-based, Macaca fascicularis, Hepatocyte; conditions: read-out: CLH
[6] = Cmax in C57Bl/6 mouse liver at 3 mg/kg, po measured after 0.5 hrs by LC-MS analysis; format: ADME, organism-based; set-up: dose 3 mg/kg, route oral; outline: as §1
[7] = Tmax in cynomolgus monkey at 10 mg/kg administered via oral gavage measured up to 72 hrs post dose; format: ADME, organism-based, Macaca fascicularis; conditions: in vivo
Outline: (§2)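 Cynomolgus monkeys (five per dose) given single oral gavage doses of 1, 3 or 10 mg/kg; dose levels in different animals, staggered by 3 days. Blood sampled pre-dose and at 0.25, 0.5, 1, 2, 4, 8, 24, 48 and 72 h for plasma compound levels, cytokines (ELISA or Luminex) and gene expression (microarray); clinical signs, body weight and temperature monitored.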

[8] = Cmax in cynomolgus monkey at 10 mg/kg administered via oral gavage measured up to 72 hrs post dose; format: ADME, organism-based, Macaca fascicularis; set-up: dose 10 mg/kg, route oral; conditions: in vivo
[9] = Cmax in cynomolgus monkey at 3 mg/kg administered via oral gavage measured up to 72 hrs post dose; format: ADME, organism-based, Macaca fascicularis; set-up: dose 3 mg/kg, route oral; conditions: in vivo
[10] = Tmax in dog at 1 mg/kg, po; format: ADME, organism-based, Canis lupus familiaris; conditions: in vivo
[11] = system: MDR1; assay: Apparent permeability across apical to basolateral side in MDCK cells expressing human MDR1 at 5 uM by LC-MS/MS analysis; format: ADME, cell-based, Canis lupus familiaris; conditions: dog
Outline: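 MDCK cells transfected with human MDR1 were grown as confluent monolayers. 5 µM compound was added apically or basolaterally, with or without the P-gp inhibitor GF120918. Appearance on the opposite side was measured by LC-MS/MS to give Papp; efflux ratio = B→A/A→B without inhibitor.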

[12] = AUC (0 to last) in cynomolgus monkey at 10 mg/kg administered via oral gavage measured up to 72 hrs post dose; format: ADME, organism-based, Macaca fascicularis; set-up: dose 10 mg/kg, route oral, time 0 - last; conditions: in vivo
[13] = Cmax in dog at 1 mg/kg, po; format: ADME, organism-based, Canis lupus familiaris; set-up: dose 1 mg/kg, route oral; conditions: in vivo
[14] = Ratio of drug uptake in liver to plasma in C57Bl/6 mouse at 0.3 to 10 mg/kg, po by LC-MS analysis; format: ADME, organism-based
Outline: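 Healthy fasted female C57Bl/6 mice, 9 per dose group, given a single oral dose of 0.3, 1, 3 or 10 mg/kg. Blood taken at 0.5 h. At 1, 2 or 4 h, three mice per group were sacrificed and plasma and liver compound levels were measured by LC-MS.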

[15] = Intrinsic clearance in rat hepatocytes assessed per million cells at 1 uM up to 120 mins; format: ADME, cell-based, Hepatocyte; conditions: read-out: CLH
[16] = Intrinsic clearance in human hepatocytes assessed per million cells at 1 uM up to 120 mins; format: ADME, cell-based, Hepatocyte; conditions: read-out: CLH
[17] = Activation of NFkappaB (unknown origin) expressed in HEK293 cells after 6 hrs luciferase reporter gene assay; format: cell-based; conditions: human
Outline: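 HEK293 cells were transfected with the NFκB-luciferase reporter alone, with no TLR vector, to detect direct NFκB activation.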

[18] = Tmax in cynomolgus monkey at 1 mg/kg administered via oral gavage measured up to 72 hrs post dose; format: ADME, organism-based, Macaca fascicularis; conditions: in vivo; outline: as §2
[19] = Cmax in C57Bl/6 mouse plasma at 3 mg/kg, po measured after 0.5 hrs by LC-MS analysis; format: ADME, organism-based; set-up: dose 3 mg/kg, route oral; outline: as §1
[20] = Intrinsic clearance in mouse hepatocytes assessed per million cells at 1 uM up to 120 mins; format: ADME, cell-based, Hepatocyte; conditions: read-out: CLH
[21] = Cmax in C57Bl/6 mouse plasma at 1 mg/kg, po measured after 0.5 hrs by LC-MS analysis; format: ADME, organism-based; set-up: dose 1 mg/kg, route oral; outline: as §1
[22] = Tmax in cynomolgus monkey at 3 mg/kg administered via oral gavage measured up to 72 hrs post dose; format: ADME, organism-based, Macaca fascicularis; conditions: in vivo; outline: as §2
[23] = AUC (0 to last) in cynomolgus monkey at 3 mg/kg administered via oral gavage measured up to 72 hrs post dose; format: ADME, organism-based, Macaca fascicularis; set-up: dose 3 mg/kg, time 0 - last, route oral; conditions: in vivo
[24] = Plasma concentration in dog at 1 mg/kg, po measured after 4 hrs post dose; format: ADME, organism-based, Canis lupus familiaris
[25] = Intrinsic clearance in human liver microsomes at 1 uM after 60 mins; format: ADME, microsome; conditions: read-out: CLH
[26] = Tmax in cynomolgus monkey at 1 to 10 mg/kg administered via oral gavage measured up to 72 hrs post dose; format: ADME, organism-based, Macaca fascicularis; conditions: in vivo; outline: as §2
[27] = Cmax in C57Bl/6 mouse plasma at 0.3 mg/kg, po measured after 0.5 hrs by LC-MS analysis; format: ADME, organism-based; set-up: dose 0.3 mg/kg, route oral; outline: as §1
[28] = Cmax in C57Bl/6 mouse liver at 1 mg/kg, po measured after 0.5 hrs by LC-MS analysis; format: ADME, organism-based; set-up: dose 1 mg/kg, route oral; outline: as §1
[29] = Cmax in C57Bl/6 mouse liver at 0.3 mg/kg, po measured after 0.5 hrs by LC-MS analysis; format: ADME, organism-based; set-up: dose 0.3 mg/kg, route oral; outline: as §1
[30] = Oral bioavailability in cynomolgus monkey at 1 to 10 mg/kg administered via gavage measured up to 72 hrs post dose; format: ADME, organism-based, Macaca fascicularis; conditions: in vivo
[31] = Cmax in C57Bl/6 mouse plasma at 10 mg/kg, po measured after 0.5 hrs by LC-MS analysis; format: ADME, organism-based; set-up: dose 10 mg/kg, route oral; outline: as §1
[32] = Tmax in C57Bl/6 mouse plasma at 0.3 to 10 mg/kg, po by LC-MS analysis; format: ADME, organism-based
Outline: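 Healthy fasted female C57Bl/6 mice, groups of 9, single oral dose 0.3, 1, 3 or 10 mg/kg. Blood at 0.5 h; three mice per group killed at 1, 2 or 4 h for plasma and liver compound (LC-MS) and ISG expression by RT-qPCR as fold change versus vehicle.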

[33] = Intrinsic clearance in mouse liver microsomes at 1 uM after 60 mins; format: ADME, microsome; conditions: read-out: CLH
[34] = Intrinsic clearance in cynomolgus monkey liver microsomes at 1 uM after 60 mins; format: ADME, Macaca fascicularis, microsome; conditions: read-out: CLH
[35] = system: Liver; assay: Drug level in Sprague-Dawley rat liver at […], iv or 10 mg/kg, po; format: ADME, organism-based; conditions: in vivo, BLD = below limit of detection
[36] = Cmax in Sprague-Dawley rat at […], iv or 10 mg/kg, po measured after 1 hr post dose; format: ADME, organism-based; conditions: in vivo
[37] = Intrinsic clearance in rat liver microsomes at 1 uM after 60 mins; format: ADME, microsome; conditions: read-out: CLH
[38] = Cmax in cynomolgus monkey at 1 mg/kg administered via oral gavage measured up to 72 hrs post dose; format: ADME, organism-based, Macaca fascicularis; set-up: dose 1 mg/kg, route oral; conditions: in vivo
[39] = Intrinsic clearance in dog liver microsomes at 1 uM after 60 mins; format: ADME, Canis lupus familiaris, microsome; conditions: read-out: CLH

Drug uptake [1]: Bld | Cmax [2]: 152 ng/g | Cmax [3]: 9700 ng/mL | hepatocyte CLint at 1 µM [4]: 7 µL/min/1e6 cells | hepatocyte CLint at 1 µM [5]: 80 µL/min/1e6 cells | Cmax [6]: 23 ng/g | Tmax [7]: 30 to 120 min | Cmax [8]: 23.4 ng/mL | Cmax [9]: 11.2 ng/mL | Tmax [10]: 30 min | Papp A→B at 5 µM [11]: 41 ×10⁻⁶ cm/s | AUC(0-t) at 72 h [12]: 57.5 ng·h/mL | Cmax [13]: 125 ng/mL | Kp [14]: 2 | hepatocyte CLint at 1 µM [15]: > 277 µL/min/1e6 cells | hepatocyte CLint at 1 µM [16]: 6 µL/min/1e6 cells | MEC [17]: > 25 µM | Tmax [18]: 60 to 120 min | Cmax [19]: 2.8 ng/mL | hepatocyte CLint at 1 µM [20]: 19 µL/min/1e6 cells | Cmax [21]: 7.1 ng/mL | Tmax [22]: 30 to 120 min | AUC(0-t) at 72 h [23]: 26.7 ng·h/mL | concentration at 4 h [24]: 10 ng/mL | microsomal CLint at 1 µM [25]: 25 µL/min/mg | Tmax [26]: 15 to 120 min | Cmax [27]: 3.7 ng/mL | Cmax [28]: 6.3 ng/g | Cmax [29]: 6.8 ng/g | bioavailability [30]: < 1% | Cmax [31]: 72.9 ng/mL | Tmax [32]: 30 to 60 min | microsomal CLint at 1 µM [33]: 55 µL/min/mg | microsomal CLint at 1 µM [34]: 87 µL/min/mg | Drug uptake [35]: Bld | Cmax [36]: 314 ng/mL | microsomal CLint at 1 µM [37]: > 346 µL/min/mg | Cmax [38]: 4.12 ng/mL | microsomal CLint at 1 µM [39]: 44 µL/min/mg
SMILES: Cc1cc(COc2nc(N)nc3ccn(Cc4ccccn4)c23)no1

From ChEMBL document CHEMBL4028850, “Identification and Optimization of Pyrrolo[3,2-d]pyrimidine Toll-like Receptor 7 (TLR7) Selective Agonists for the Treatment of Hepatitis B” (J Med Chem, 2017)
